In ChEMBL document CHEMBL4393663, “Targeting gliomas with triazene-based hybrids: Structure-activity relationship, mechanistic study and stability” (Eur J Med Chem, 2019):
The source made the active and inactive calls. The rule behind the calls is not given here.

Columns and labels:
GL261 [1] = test: Cytotoxicity against mouse GL261 cells assessed as reduction in cell viability incubated for 48 hrs by MTS assay; format: functional, cell-based; conditions: GL261, 48 h
[2] = Stability of the compound in PBS buffer at pH 7.4 assessed as half life by HPLC analysis; format: physicochemical
GL261 [3] = test: Cytotoxicity against mouse GL261 cells assessed as reduction in cell viability at 0.1 to 100 uM incubated for 48 hrs by MTS assay; format: functional, cell-based
[4] = Stability in 80% human plasma assessed as half life by HPLC analysis; format: ADME, cell-free
In short: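 Plasma pooled from 13 donors (heparin), stored at −18 °C, thawed slowly, diluted to 80% v/v with 10 mM PBS pH 7.4 at 37 °C; compound added from 10 mM acetonitrile stock; aliquots taken over time, centrifuged 12000 rpm 10 min, supernatant analyzed by HPLC for half-life; duplicate or triplicate runs.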

[5] = Octanol-phosphate buffered saline distribution coefficient, log D of compound at pH 7.4 at 1 mg shake for 30 mins and measured after 48 hrs by HPLC analysis; format: physicochemical
[6] = molecular target: T1, Histone deacetylase (Homo sapiens) (UniProt Q13547+O15379+Q9UBN7+Q92769+Q9UQL6+Q8WUI4+Q9BY41+Q96DB2+P56524+Q9UKV0+Q969S8); test: Inhibition of HDAC in human HeLa nuclear extract assessed as enzyme residual activity at 6.25 uM using Boc-Lys(acetyl)-AMC as substrate and measured after 15 mins by fluorescence assay relative to control; format: cell-free
In short: (§1)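 Fluorometric HDAC activity kit with HeLa nuclear extract as enzyme source; compounds from 20 mM DMSO stock, tested in duplicate. Deacetylated substrate treated with lysine developer; fluorescence read after 15 min at ex 360/em 460 nm.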

[7] = molecular target: T1, Histone deacetylase (Homo sapiens); test: Inhibition of HDAC in human HeLa nuclear extract assessed as enzyme residual activity at 100 uM using Boc-Lys(acetyl)-AMC as substrate and measured after 15 mins by fluorescence assay relative to control; format: cell-free; in short: as §1
[8] = molecular target: T1, Histone deacetylase (Homo sapiens); test: Inhibition of HDAC in human HeLa nuclear extract assessed as enzyme residual activity at 25 uM using Boc-Lys(acetyl)-AMC as substrate and measured after 15 mins by fluorescence assay relative to control; format: cell-free; in short: as §1
[9] = Drug metabolism assessed as Cu2+-mediated compound decomposition by measuring aniline formation at 33 uM measured at 1 min interval for 30 mins by UV-Vis spectrophotometric analysis
In short: (§2)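 Decomposition monitored by UV-Vis spectroscopy in methanolic solutions containing Cu2+ or Zn2+.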

[10] = Drug metabolism assessed as Zn2+-mediated compound decomposition by measuring aniline formation 33 uM measured at 1 min interval for 30 mins by UV-Vis spectrophotometric analysis; in short: as §2
[11] = molecular target: T1, Histone deacetylase (Homo sapiens); test: Inhibition of HDAC in human HeLa nuclear extract assessed as enzyme residual activity at 1 uM using Boc-Lys(acetyl)-AMC as substrate and measured after 15 mins by fluorescence assay relative to control; format: cell-free; in short: as §1
[12] = molecular target: T1, Histone deacetylase (Homo sapiens); test: Inhibition of HDAC in human HeLa nuclear extract assessed as enzyme residual activity at 10 nM using Boc-Lys(acetyl)-AMC as substrate and measured after 15 mins by fluorescence assay relative to control; format: cell-free; in short: as §1
[13] = molecular target: T1, Histone deacetylase (Homo sapiens); test: Inhibition of HDAC in human HeLa nuclear extract assessed as enzyme residual activity at 100 nM using Boc-Lys(acetyl)-AMC as substrate and measured after 15 mins by fluorescence assay relative to control; format: cell-free; in short: as §1
GL261 [14] = test: Induction of morphological changes in mouse GL261 cells assessed as decrease in cell aspect ratio at 10 uM incubated for 48 hrs by Hoechst 33258 staining based fluorescence microscopic analysis; format: functional
In short: (§3)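 After 48 h exposure, GL261 cells on coverslips fixed in 4% paraformaldehyde, permeabilized (0.1% Triton X-100), blocked 30 min, stained with Alexa Fluor-594 phalloidin and Hoechst 33258; ten random fields at 630×; circularity (4π·area/perimeter²) and aspect ratio traced manually on ≥120 cells per condition; three independent experiments.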

[15] = Stability of the compound in PBS buffer at pH 7.4 at 10^-5 M measured 5 min for 60 mins in presence of glutathione by UV-Vis spectrophotometric analysis; format: physicochemical; conditions: pH 7.4, 1 h, 10 µM
SH-SY5Y [16] = test: Induction of apoptosis in human SH-SY5Y cells assessed as increase in late necrotic cells at 10 uM incubated for 48 hrs by annexinV-PE/7-AAD staining based flow cytometric analysis; format: functional, cell-based
In short: (§4)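 SH-SY5Y cells grown on poly-D-lysine/laminin, differentiated 7 days with 10 µM retinoic acid, then exposed 48 h. Adherent plus floating cells pooled, resuspended in PBS/1% BSA, stained annexin V-PE/7-AAD and counted by flow cytometry into viable, early apoptotic, late apoptotic/necrotic; two readings per sample; three independent experiments in duplicate.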

GL261 [17] = test: Induction of apoptosis in mouse GL261 cells assessed as increase in early apoptotic cells at 10 uM incubated for 48 hrs by annexinV-PE/7-AAD staining based flow cytometric analysis; format: functional, cell-based
In short: (§5)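 GL261 cells exposed 48 h; trypsinized adherent cells combined with medium cells, pelleted, resuspended in PBS/1% BSA, stained with annexin V-PE/7-AAD; flow cytometry gating viable (both negative), early apoptotic (annexin+/7-AAD−), late apoptotic/dead (both positive); two readings per sample; three independent experiments in duplicate.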

GL261 [18] = test: Induction of morphological changes in mouse GL261 cells assessed as increase in cell circularity at 10 uM incubated for 48 hrs by Hoechst 33258 staining based fluorescence microscopic analysis; format: functional; in short: as §3
[19] = Induction of alkylation in 5'-GGGAGA-3' single stranded DNA (unknown origin) at ssDNA to compound concentration ratio of 1:3 to 1:250M incubated for 7 days by ESI-MS analysis
In short: (§6)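 Single-stranded oligonucleotide incubated with the compound in 10 mM ammonium bicarbonate buffer, pH 8.3, at 37 °C. Aliquots were taken at intervals and extracted three times with ethyl acetate, then centrifuged. The aqueous phase was analysed by flow-injection ESI(−) HRMS in 50:50 water/acetonitrile with 0.1% formic acid. Run in triplicate.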

GL261 [20] = test: Antiinvasive activity in mouse GL261 cells assessed as reduction in cell migration at 10 uM preincubated for 48 hrs and measured after 6 hrs by giemsa staining based Boyden chamber assay; format: functional
[21] = Stability of compound in PBS buffer at pH 7.4 at 10^-5 M measured 5 min for 60 mins in presence of N-acetylcysteine by UV-Vis spectrophotometric analysis; format: physicochemical; conditions: pH 7.4, 1 h, 10 µM
GL261 [22] = test: Induction of apoptosis in mouse GL261 cells assessed as reduction in cell viability at 10 uM incubated for 48 hrs by annexinV-PE/7-AAD staining based flow cytometric analysis; format: functional; in short: as §5
SH-SY5Y [23] = test: Induction of apoptosis in human SH-SY5Y cells assessed as reduction in cell viability at 10 uM incubated for 48 hrs by annexinV-PE/7-AAD staining based flow cytometric analysis; format: functional; in short: as §4
SH-SY5Y [24] = test: Induction of apoptosis in human SH-SY5Y cells assessed as increase in early apoptotic cells at 10 uM incubated for 48 hrs by annexinV-PE/7-AAD staining based flow cytometric analysis; format: functional, cell-based; in short: as §4
GL261 [25] = test: Induction of apoptosis in mouse GL261 cells assessed as increase in necrotic cells at 10 uM incubated for 48 hrs by annexinV-PE/7-AAD staining based flow cytometric analysis; format: functional, cell-based; in short: as §5
GL261 [26] = test: Induction of apoptosis in mouse GL261 cells assessed as increase in late apoptotic cells at 10 uM incubated for 48 hrs by annexinV-PE/7-AAD staining based flow cytometric analysis; format: functional, cell-based; in short: as §5
[27] = Induction of alkylation in 5'-GGGAGA-3' single stranded DNA (unknown origin) at ssDNA to compound concentration ratio of 1:250M incubated for 1 hr by ESI-MS analysis; in short: as §6
[28] = Drug metabolism assessed as Zn2+-mediated compound decomposition by measuring aniline formation at 33 uM measured at 30 mins interval for 12 hrs by UV-vis spectrophotometric analysis; in short: as §2

CC(C)C(=O)N(C)/N=N/c1ccc(C#N)cc1
IC50 (GL261 [1]): > 100 µM
half-life [2]: > 40 h
Activity (GL261 [3]): inactive
half-life [4]: 13.9 h
logD at 30 min [5]: 2.95
Activity [6]: 95.9%
Activity [7]: 77.6%
Activity [8]: 92.7%

CCCC(=O)N(C)/N=N/c1ccc(C#N)cc1
IC50 (GL261 [1]): > 100 µM
half-life [2]: > 40 h
Activity (GL261 [3]): inactive
half-life [4]: 15.2 h
logD at 30 min [5]: 3.19
Activity [6]: 97.1%
Drug metabolism [9]: Metabolite not detected
Activity [7]: 54.9%
Activity [8]: 72.5%
Drug metabolism [10]: Metabolite not detected

O=C(/C=C/c1ccc2c(c1)C(=O)CC1(CCN(Cc3ccccc3)CC1)C2)NO
Activity [11]: 10.9%
Activity [12]: 91%
Activity [13]: 52.4%

CCCC(CCC)C(=O)N(C)/N=N/c1ccc(C(C)=O)cc1
IC50 (GL261 [1]): 47 µM
half-life [2]: > 40 h
half-life [4]: > 40 h
logD at 30 min [5]: 4.56
Activity [6]: 98.6%
Activity [7]: 85.8%
Activity [8]: 94.8%

CCCC(CCC)C(=O)N(C)/N=N/c1ccc(C#N)cc1
IC50 (GL261 [1]): > 100 µM
half-life [2]: > 40 h
Activity (GL261 [14]): Active
half-life [4]: > 40 h
Stability [15]: Stable
Activity (SH-SY5Y [16]): Active
logD at 30 min [5]: 4.84
Activity (GL261 [17]): Active
Activity (GL261 [18]): Active
Activity [19]: inactive
Activity [6]: 99.1%
Activity (GL261 [20]): Active
Activity [7]: 94.6%
Stability [21]: Stable
Activity (GL261 [22]): Active
Activity (SH-SY5Y [23]): Active
Activity [8]: 98%
Activity (SH-SY5Y [24]): Active

CCCC(CCC)C(=O)N(C)/N=N/c1ccc(C(=O)OC)cc1
IC50 (GL261 [1]): 6.7 µM
half-life [2]: 31.4 h
Activity (GL261 [14]): Active
half-life [4]: > 40 h
Activity (SH-SY5Y [16]): Active
logD at 30 min [5]: 4.7
Activity (GL261 [17]): Active
Activity (GL261 [18]): Active
Activity [6]: 92.9%
Activity (GL261 [20]): Active
Activity [7]: 92.7%
Activity (GL261 [22]): Active
Activity (SH-SY5Y [23]): Active
Activity [8]: 97.3%
Activity (SH-SY5Y [24]): Active

Cn1nnc2c(C(N)=O)ncn2c1=O [TEMOZOLOMIDE]
IC50 (GL261 [1]): > 100 µM
half-life [2]: 2 h
Activity (GL261 [14]): inactive
Activity (SH-SY5Y [16]): Active
Activity (GL261 [18]): inactive
Activity (GL261 [20]): Active
Activity (SH-SY5Y [23]): Active
Activity (SH-SY5Y [24]): Active

CCCC(CCC)C(=O)N(C)/N=N/c1ccc(C(N)=O)cc1
IC50 (GL261 [1]): 11.9 µM
half-life [2]: > 40 h
Activity (GL261 [14]): Active
half-life [4]: > 40 h
Activity (GL261 [25]): Active
Activity (SH-SY5Y [16]): Active
logD at 30 min [5]: 3.68
Activity (GL261 [17]): Active
Activity (GL261 [18]): Active
Activity [6]: 90.5%
Activity (GL261 [20]): Active
Activity [7]: 79.8%
Activity (GL261 [22]): Active
Activity (GL261 [26]): Active
Activity (SH-SY5Y [23]): Active
Activity [8]: 91.6%
Activity (SH-SY5Y [24]): Active

CN=NNc1ccc(C#N)cc1
Activity [27]: Active
Drug metabolism [28]: Metabolite detected
Drug metabolism [9]: Metabolite detected

CCCC(CCC)C(=O)N(C)/N=N/c1ccc(C)cc1
IC50 (GL261 [1]): > 100 µM
half-life [2]: 31.3 h
half-life [4]: > 40 h
logD at 30 min [5]: 4.98
Activity [6]: 94.5%
Activity [7]: 89%
Activity [8]: 93.5%

CCC(CC)C(=O)N(C)/N=N/c1ccc(C#N)cc1
IC50 (GL261 [1]): > 100 µM
half-life [2]: > 40 h
Activity (GL261 [3]): inactive
half-life [4]: > 40 h
logD at 30 min [5]: 3.76
Activity [6]: 97.7%
Activity [7]: 95.1%
Activity [8]: 97.2%

CCOC(=O)c1ccc(/N=N/NC)cc1
Drug metabolism [28]: Metabolite detected
Drug metabolism [9]: Metabolite detected

CCCC(CCC)C(=O)N(C)/N=N/c1ccc(Cl)cc1
IC50 (GL261 [1]): 58.4 µM
half-life [2]: 27.3 h
half-life [4]: > 40 h
logD at 30 min [5]: 4.62
Activity [6]: 93%
Activity [7]: 66.4%
Activity [8]: 85.8%

CCCC(CCC)C(=O)N(C)/N=N/c1ccc(C(=O)OCC)cc1
IC50 (GL261 [1]): > 100 µM
half-life [2]: 34.1 h
half-life [4]: > 40 h
logD at 30 min [5]: 4.95
Activity [6]: 88.3%
Drug metabolism [9]: Metabolite not detected
Activity [7]: 55.3%
Activity [8]: 79.8%
Drug metabolism [10]: Metabolite not detected

CCCC(CCC)C(=O)N(C)/N=N/c1ccc(Br)cc1
IC50 (GL261 [1]): 80.6 µM
half-life [2]: 30.4 h
half-life [4]: > 40 h
logD at 30 min [5]: 4.81
Activity [6]: 98.9%
Activity [7]: 82.5%
Activity [8]: 95.6%
